Numbered stars: 1 amine (or outer) side, 2 acyl side, 3 side chain; on linkers, the order of the positions; unused ones are H or OH. Square brackets hold non-standard residues; d marks the D form. Peptide text beside a SMILES is read from it. * marks the point of attachment. X1 = N[C@@H](Cc1ccccc1)CN(CC(=O)[*:2])[*:1]; Phe(4-F) = N[C@@H](Cc1ccc(F)cc1)C(=O)O; N(NH2)2 = NN(N)*; NHNH2 = NN*
Assays:
[1] = target: Nociceptin receptor (Cavia porcellus) (UniProt P47748); experiment: Antagonistic potency against N/OFQ in electrically evoked contractions of guinea pig ileum at 1 uM; assay type: functional, tissue-based
Nociceptin receptor (Cavia porcellus), sequence (P47748 whole entry): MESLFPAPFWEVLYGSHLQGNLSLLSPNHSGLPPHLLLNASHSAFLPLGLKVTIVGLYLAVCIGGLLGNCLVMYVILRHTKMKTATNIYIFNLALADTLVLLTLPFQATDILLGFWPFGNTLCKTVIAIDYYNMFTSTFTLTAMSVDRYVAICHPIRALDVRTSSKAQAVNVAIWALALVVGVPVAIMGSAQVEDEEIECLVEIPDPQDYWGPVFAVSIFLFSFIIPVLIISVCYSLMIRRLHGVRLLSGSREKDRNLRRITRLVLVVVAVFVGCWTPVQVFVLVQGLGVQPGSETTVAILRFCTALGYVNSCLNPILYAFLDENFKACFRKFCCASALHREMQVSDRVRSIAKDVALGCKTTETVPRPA

[2] = target: Nociceptin receptor (Cavia porcellus) (UniProt P47748); experiment: Inhibition of electrically evoked contraction of guinea pig ileum; Effect evident only in some tissues; assay type: functional, tissue-based; details: filed as agonist
[3] = target: Nociceptin receptor (Mus musculus) (UniProt P35377); experiment: Inhibition of electrically evoked contraction of mouse vas deferens; Effect evident only in some tissues; assay type: functional; details: filed as agonist
Nociceptin receptor (Mus musculus), sequence (P35377 whole entry): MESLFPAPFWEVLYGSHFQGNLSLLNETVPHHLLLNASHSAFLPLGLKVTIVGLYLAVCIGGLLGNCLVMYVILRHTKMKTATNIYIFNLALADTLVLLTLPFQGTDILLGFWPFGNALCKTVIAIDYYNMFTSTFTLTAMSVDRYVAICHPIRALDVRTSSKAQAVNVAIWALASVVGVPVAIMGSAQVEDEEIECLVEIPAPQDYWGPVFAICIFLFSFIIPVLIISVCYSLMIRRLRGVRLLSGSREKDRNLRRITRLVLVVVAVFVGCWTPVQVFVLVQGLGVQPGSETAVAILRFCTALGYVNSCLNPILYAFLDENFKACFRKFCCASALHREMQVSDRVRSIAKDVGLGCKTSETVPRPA

[4] = target: Nociceptin receptor (Mus musculus) (UniProt P35377); experiment: Antagonistic potency against N/OFQ in electrically evoked contraction of mouse vas deferens at 1 uM; assay type: functional, tissue-based
Procedure, shortened: (§1)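 Male Swiss mice (25-30 g). Vas deferens in 5 mL baths of Mg2+-free Krebs at 33 °C, 0.3 g tension, field-stimulated with supramaximal 1 ms pulses at 0.05 Hz, isotonic recording.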

[5] = target: Nociceptin receptor (Cavia porcellus) (UniProt P47748); experiment: Maximal inhibition of electrically evoked contraction of guinea pig ileum; Effect evident only in some tissues; assay type: functional, tissue-based; details: filed as agonist
[6] = target: Nociceptin receptor (Mus musculus) (UniProt P35377); experiment: Maximal inhibition of electrically evoked contraction of mouse vas deferens; Effect evident only in some tissues; assay type: functional; details: filed as agonist
Nociceptin receptor [7] = target: Nociceptin receptor (Cavia porcellus, UniProt P47748); experiment: Inhibition of electrically evoked contraction of guinea pig ileum; assay type: functional, tissue-based
Nociceptin receptor (Cavia porcellus, UniProt P47748), sequence (P47748 whole entry): as the sequence (P47748 whole entry) above
Procedure, shortened: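 Guinea pig ileum from albino animals (250-300 g), in Krebs at 37 °C under 0.3 g resting tension. Field-stimulated with 1 ms supramaximal pulses at 0.05 Hz; twitches recorded isotonically. After ~1 h equilibration, cumulative concentration-response curves in 0.5 log steps. […] 5-8 experiments.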

Nociceptin receptor [8] = target: Nociceptin receptor (Mus musculus, UniProt P35377); experiment: Inhibition of electrically evoked contraction of mouse vas deferens; assay type: functional
Nociceptin receptor (Mus musculus, UniProt P35377), sequence (P35377 whole entry): as the sequence (P35377 whole entry) above
Procedure, shortened: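 Vas deferens from male Swiss mice (25-30 g), in Mg2+-free Krebs at 33 °C under 0.3 g resting tension. Field-stimulated with 1 ms supramaximal pulses at 0.05 Hz; twitches recorded isotonically. After ~1 h equilibration, cumulative concentration-response curves in 0.5 log steps. […] 5-8 experiments.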

Nociceptin receptor [9] = target: T1, Nociceptin receptor (Homo sapiens, UniProt P41146); experiment: Receptor binding affinity for recombinant human N/OFQ peptide receptor (NOP) expressed in chinese hamster ovary cells; assay type: cell-based, CHO
T1 sequence (P41146 whole entry): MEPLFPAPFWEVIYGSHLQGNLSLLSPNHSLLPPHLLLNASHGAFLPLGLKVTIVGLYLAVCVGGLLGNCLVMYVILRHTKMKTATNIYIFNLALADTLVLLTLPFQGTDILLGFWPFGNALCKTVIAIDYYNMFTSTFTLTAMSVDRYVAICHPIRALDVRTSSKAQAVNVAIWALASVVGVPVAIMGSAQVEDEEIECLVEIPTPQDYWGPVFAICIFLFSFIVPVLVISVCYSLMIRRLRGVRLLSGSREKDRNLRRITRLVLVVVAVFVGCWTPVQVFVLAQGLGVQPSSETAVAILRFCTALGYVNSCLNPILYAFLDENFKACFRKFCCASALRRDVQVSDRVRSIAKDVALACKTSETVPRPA

[10] = target: Nociceptin receptor (Mus musculus) (UniProt P35377); experiment: Antagonistic potency against N/OFQ in electrically evoked contraction of mouse vas deferens at 0.1 uM; assay type: functional, tissue-based; procedure, shortened: as §1
[11] = target: Nociceptin receptor (Mus musculus) (UniProt P35377); experiment: Maximal inhibition of electrically evoked contraction of mouse vas deferens; assay type: functional, tissue-based
Nociceptin receptor [12] = target: T1, Nociceptin receptor; experiment: Agonist potency against GTPgammaS binding in CHO cell membranes expressing the human NOP receptor (CHOhNOP)
Nociceptin receptor [13] = target: T1, Nociceptin receptor; experiment: Inhibition of forskolin stimulated cAMP levels in CHO cells expressing the human NOP receptor (CHOhNOP)
[14] = target: Nociceptin receptor (Cavia porcellus) (UniProt P47748); experiment: Maximal inhibition of electrically evoked contraction of guinea pig ileum; assay type: functional, tissue-based

## C[C@H](NC(=O)CNC(=O)[C@@H](NC(=O)[C@H](Cc1ccccc1)NC(=O)CNC(=O)CNC[C@@H](N)Cc1ccccc1)[C@@H](C)O)C(=O)N[C@@H](CCCN=C(N)N)C(=O)N[C@@H](CCCCN)C(=O)N[C@@H](CO)C(=O)N[C@@H](C)C(=O)N[C@@H](CCCN=C(N)N)C(=O)N[C@@H](CCCCN)C(=O)N[C@@H](CCCN=C(N)N)C(=O)N[C@@H](CCCCN)C(=O)N[C@@H](CC(N)=O)C(=O)N[C@@H](CCC(=O)N(N)N)C(=O)NN (H-[X1]GFTGARKSARKRKNE(N(NH2)2)-NHNH2)
[1]
  pKb: 7.47
[2]
  Log EC50: Agonist
[3]
  Activity: Agonist
[4]
  pKb: 8.04
[5]
  Emax: Agonist
[6]
  Emax: Agonist

## C[C@H](NC(=O)CNC(=O)[C@@H](NC(=O)[C@H](Cc1ccc(F)cc1)NC(=O)CNC(=O)CNC(=O)[C@@H](N)Cc1ccccc1)[C@@H](C)O)C(=O)N[C@@H](CCCNC(=N)N)C(=O)N[C@@H](CCCCN)C(=O)N[C@@H](CO)C(=O)N[C@@H](C)C(=O)N[C@@H](CCCNC(=N)N)C(=O)N[C@@H](CCCCN)C(=O)N[C@@H](CCCNC(=N)N)C(=O)N[C@@H](CCCCN)C(=O)N[C@@H](CC(N)=O)C(=O)N[C@@H](CCC(N)=O)C(N)=O
Nociceptin receptor [7]
  EC50: 1.05 nM
Nociceptin receptor [8]
  EC50: 0.437 nM
Nociceptin receptor [9]
  Ki: 0.00479 nM

## CC(C)C[C@H](NC(=O)[C@H](CCCCN)NC(=O)[C@H](CCCN=C(N)N)NC(=O)[C@H](C)NC(=O)[C@H](CO)NC(=O)[C@H](CCCCN)NC(=O)[C@H](CCCN=C(N)N)NC(=O)[C@H](C)NC(=O)CNC(=O)[C@@H](NC(=O)[C@H](Cc1ccc(F)cc1)NC(=O)CNC(=O)CNC(=O)CNCc1ccccc1)[C@@H](C)O)C(=O)N[C@@H](C)C(=O)N[C@@H](CC(N)=O)C(=O)N[C@@H](CCC(N)=O)C(N)=O
[1]
  pKb: 7.16
[2]
  Log EC50: Agonist
[3]
  Activity: Agonist
[4]
  pKb: 6.61
[5]
  Emax: Agonist
[6]
  Emax: Agonist

## C[C@H](NC(=O)CNC(=O)[C@@H](NC(=O)[C@H](Cc1ccc(F)cc1)NC(=O)CNC(=O)CNC[C@@H](N)Cc1ccccc1)[C@@H](C)O)C(=O)N[C@@H](CCCN=C(N)N)C(=O)N[C@@H](CCCCN)C(=O)N[C@@H](CO)C(=O)N[C@@H](C)C(=O)N[C@@H](CCCN=C(N)N)C(=O)N[C@@H](CCCCN)C(=O)N[C@@H](CCCN=C(N)N)C(=O)N[C@@H](CCCCN)C(=O)N[C@@H](CC(N)=O)C(=O)N[C@@H](CCC(=O)N(N)N)C(=O)NN (H-[X1]G[Phe(4-F)]TGARKSARKRKNE(N(NH2)2)-NHNH2)
[2]
  Log EC50: Agonist
[10]
  pKb: 9.2
[10]; Cavia porcellus
  pKb: 8.48
[11]
  Emax: 53%
[5]
  Emax: Agonist

## C[C@H](NC(=O)CNC(=O)[C@@H](NC(=O)[C@H](Cc1ccc(F)cc1)NC(=O)CNC(=O)CNC(=O)CNCc1ccccc1)[C@@H](C)O)C(=O)N[C@@H](CCCN=C(N)N)C(=O)N[C@@H](CCCCN)C(=O)N[C@@H](CO)C(=O)N[C@@H](C)C(=O)N[C@@H](CCCN=C(N)N)C(=O)N[C@@H](CCCCN)C(=O)N[C@@H](CCCN=C(N)N)C(=O)N[C@@H](CCCCN)C(=O)N[C@@H](CC(N)=O)C(=O)N[C@@H](CCC(=O)N(N)N)C(=O)NN
[2]
  Log EC50: Agonist
[3]
  Activity: Agonist
[10]
  pKb: 7.97
[10]; Cavia porcellus
  pKb: 7.82
[5]
  Emax: Agonist
[6]
  Emax: Agonist

## C[C@H](NC(=O)CNC(=O)[C@@H](NC(=O)[C@H](Cc1ccccc1)NC(=O)CNC(=O)CNC[C@@H](N)Cc1ccccc1)[C@@H](C)O)C(=O)N[C@@H](CCCN=C(N)N)C(=O)N[C@@H](CCCCN)C(=O)N[C@@H](CO)C(=O)N[C@@H](C)C(=O)N[C@@H](CCCN=C(N)N)C(=O)N[C@@H](CCCCN)C(=O)N[C@@H](CCCN=C(N)N)C(=O)N[C@@H](CCCCN)C(=O)N[C@@H](CC(N)=O)C(=O)N[C@@H](CCC(N)=O)C(N)=O (H-[X1]GFTGARKSARKRKNQ-NH2)
Nociceptin receptor [12]
  EC50: 0.933 nM
Nociceptin receptor [9]
  Ki: 0.0316 nM
Nociceptin receptor [13]
  EC50: 0.24 nM

## CC(C)C[C@H](NC(=O)[C@H](CCCCN)NC(=O)[C@H](CCCN=C(N)N)NC(=O)[C@H](C)NC(=O)[C@H](CO)NC(=O)[C@H](CCCCN)NC(=O)[C@H](CCCN=C(N)N)NC(=O)[C@H](C)NC(=O)CNC(=O)[C@@H](NC(=O)[C@H](Cc1ccccc1)NC(=O)CNC(=O)CNC(=O)[C@@H](N)Cc1ccccc1)[C@@H](C)O)C(=O)N[C@@H](C)C(=O)N[C@@H](CC(N)=O)C(=O)N[C@@H](CCC(N)=O)C(=O)O [NOCICEPTIN]
Nociceptin receptor [7]
  EC50: 5.25 nM
Nociceptin receptor [8]
  EC50: 5.37 nM

## C[C@H](NC(=O)CNC(=O)[C@@H](NC(=O)[C@H](Cc1ccc(F)cc1)NC(=O)CNC(=O)CNC(=O)[C@@H](N)Cc1ccccc1)[C@@H](C)O)C(=O)N[C@@H](CCCN=C(N)N)C(=O)N[C@@H](CCCCN)C(=O)N[C@@H](CO)C(=O)N[C@@H](C)C(=O)N[C@@H](CCCN=C(N)N)C(=O)N[C@@H](CCCCN)C(=O)N[C@@H](CCCN=C(N)N)C(=O)N[C@@H](CCCCN)C(=O)N[C@@H](CC(N)=O)C(=O)N[C@@H](CCC(=O)N(N)N)C(=O)NN
[14]
  Emax: 55%
[11]
  Emax: 94%

## C[C@H](NC(=O)CNC(=O)[C@@H](NC(=O)[C@H](Cc1ccccc1)NC(=O)CNC(=O)CNC(=O)[C@@H](N)Cc1ccccc1)[C@@H](C)O)C(=O)N[C@@H](CCCN=C(N)N)C(=O)N[C@@H](CCCCN)C(=O)N[C@@H](CO)C(=O)N[C@@H](C)C(=O)N[C@@H](CCCN=C(N)N)C(=O)N[C@@H](CCCCN)C(=O)N[C@@H](CCCN=C(N)N)C(=O)N[C@@H](CCCCN)C(=O)N[C@@H](CC(N)=O)C(=O)N[C@@H](CCC(N)=O)C(N)=O
Nociceptin receptor [7]
  EC50: 1.12 nM
Nociceptin receptor [8]
  EC50: 0.759 nM
Nociceptin receptor [9]
  Ki: 0.00692 nM
Nociceptin receptor [13]
  EC50: 0.1 nM

## CC(C)C[C@H](NC(=O)[C@H](CCCCN)NC(=O)[C@H](CCCN=C(N)N)NC(=O)[C@H](C)NC(=O)[C@H](CO)NC(=O)[C@H](CCCCN)NC(=O)[C@H](CCCN=C(N)N)NC(=O)[C@H](C)NC(=O)CNC(=O)[C@@H](NC(=O)[C@H](Cc1ccc(F)cc1)NC(=O)CNC(=O)CNC(=O)[C@@H](N)Cc1ccccc1)[C@@H](C)O)C(=O)N[C@@H](C)C(=O)N[C@@H](CC(N)=O)C(=O)N[C@@H](CCC(N)=O)C(N)=O
Nociceptin receptor [7]
  EC50: 1.86 nM
Nociceptin receptor [8]
  EC50: 2.57 nM
[14]
  Emax: 56%
[11]
  Emax: 92%

## C[C@H](NC(=O)CNC(=O)[C@@H](NC(=O)[C@H](Cc1ccccc1)NC(=O)CNC(=O)CNC(=O)[C@@H](N)Cc1ccccc1)[C@@H](C)O)C(=O)N[C@@H](CCCN=C(N)N)C(=O)N[C@@H](CCCCN)C(=O)N[C@@H](CO)C(=O)N[C@@H](C)C(=O)N[C@@H](CCCN=C(N)N)C(=O)N[C@@H](CCCCN)C(=O)N[C@@H](CCCN=C(N)N)C(=O)N[C@@H](CCCCN)C(=O)N[C@@H](CC(N)=O)C(=O)N[C@@H](CCC(=O)N(N)N)C(=O)NN
[14]
  Emax: 52%
[11]
  Emax: 95%

## CC(C)C[C@H](NC(=O)[C@H](CCCCN)NC(=O)[C@H](CCCNC(=N)N)NC(=O)[C@H](C)NC(=O)[C@H](CO)NC(=O)[C@H](CCCCN)NC(=O)[C@H](CCCNC(=N)N)NC(=O)[C@H](C)NC(=O)CNC(=O)[C@@H](NC(=O)[C@H](Cc1ccccc1)NC(=O)CNC(=O)CNC(=O)[C@@H](N)Cc1ccccc1)[C@@H](C)O)C(=O)N[C@@H](C)C(=O)N[C@@H](CC(N)=O)C(=O)N[C@@H](CCC(N)=O)C(=O)O
[14]
  Emax: 58%
[11]
  Emax: 95%

## C[C@H](NC(=O)CNC(=O)[C@@H](NC(=O)[C@H](Cc1ccccc1)NC(=O)CNC(=O)CNC(=O)CNCc1ccccc1)[C@@H](C)O)C(=O)N[C@@H](CCCN=C(N)N)C(=O)N[C@@H](CCCCN)C(=O)N[C@@H](CO)C(=O)N[C@@H](C)C(=O)N[C@@H](CCCN=C(N)N)C(=O)N[C@@H](CCCCN)C(=O)N[C@@H](CCCN=C(N)N)C(=O)N[C@@H](CCCCN)C(=O)N[C@@H](CC(N)=O)C(=O)N[C@@H](CCC(N)=O)C(N)=O
Nociceptin receptor [9]
  Ki: 0.129 nM

Reference: ChEMBL document CHEMBL1142699 (J Med Chem, 2005)
